NPY2 pot ag: potentiators or agonists of human neuropeptide Y receptor Y2 | activation, % at 3.6 µM | 0.45% of 220,000 active | AID 1359 | P49146 | cells expressing NPY-Y2, potentiator/agonist read-out; in the data active = activation above about 27%;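 note: cells stimulated with NPY near EC25 plus isoproterenol at EC100; 0% = vehicle plus submaximal agonist and 100% = vehicle plus saturating agonist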
Target sequence (P49146 whole entry, looked up): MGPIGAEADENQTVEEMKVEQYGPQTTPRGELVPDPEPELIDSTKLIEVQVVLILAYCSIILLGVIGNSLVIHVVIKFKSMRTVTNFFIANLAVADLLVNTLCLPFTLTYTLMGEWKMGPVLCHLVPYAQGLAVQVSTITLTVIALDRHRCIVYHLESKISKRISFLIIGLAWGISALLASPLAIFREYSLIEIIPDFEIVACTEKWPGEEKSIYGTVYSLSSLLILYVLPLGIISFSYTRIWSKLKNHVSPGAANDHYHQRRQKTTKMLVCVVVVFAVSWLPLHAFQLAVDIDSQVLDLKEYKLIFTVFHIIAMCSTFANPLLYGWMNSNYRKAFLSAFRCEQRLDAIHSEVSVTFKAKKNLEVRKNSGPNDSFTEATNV
NPY1 pot ag: human NPY-Y1 potentiation or agonism, primary screen; P25929; activation, % at 3.6 µM; AID 1304; 0.37% of 220,000 active; NPY-Y1 expressing cells, potentiator/agonist activation; in the data active = activation above about 33%, passing the limit was not always enough;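 note: cells stimulated with NPY at EC10 then isoproterenol at EC100; 0% = low agonist plus stimulus and 100% = saturating agonist plus stimulus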
Target sequence (P25929 whole entry, looked up): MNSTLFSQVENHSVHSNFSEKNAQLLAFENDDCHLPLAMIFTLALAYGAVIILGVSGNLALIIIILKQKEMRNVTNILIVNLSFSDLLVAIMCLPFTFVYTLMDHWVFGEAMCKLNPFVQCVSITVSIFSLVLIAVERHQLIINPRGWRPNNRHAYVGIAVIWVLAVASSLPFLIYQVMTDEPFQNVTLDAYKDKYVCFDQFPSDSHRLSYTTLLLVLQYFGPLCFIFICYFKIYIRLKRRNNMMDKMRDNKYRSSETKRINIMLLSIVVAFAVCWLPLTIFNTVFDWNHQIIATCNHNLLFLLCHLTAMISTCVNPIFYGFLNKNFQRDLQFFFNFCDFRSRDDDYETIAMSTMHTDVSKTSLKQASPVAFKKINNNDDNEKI
NPY-Y1 antag: antagonists of human neuropeptide Y receptor Y1; 1% of 200,000 active; inhibition, % at 3.6 µM; HEK293-CNG Y1 cells, membrane potential fluorescence; NPY at EC95, then isoproterenol; P25929;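 active = inhibition above the campaign mean inhibition of all tested compounds plus 3 SD, cut at about 20% in these data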;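 note: 0% = DMSO wells given NPY plus isoproterenol and 100% = isoproterenol alone without NPY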
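Material: HEK293 cells with Y1 receptor plus CNG channel; times: compound incubation 1 h at room temperature, readout 45 min post-stimulation; signal: fluorescence, membrane potential probe; read-out basis: fluorescence ratio normalized to % inhibition between controls; benchmarks: full-block control isoproterenol-only wells, zero-block control NPY plus isoproterenol wells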
Wee1 stabilizer: inhibitors of human Wee1 degradation; 1.2% of 220,000 active; HeLa Luc-Wee1K328M stability, luciferase luminescence; 100% = proteasome inhibitor MG132 effect; reporter increase, % at 5 µM;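 active = activation above the mean of all tested compounds plus 3 SD, set per screening run, cut at about 8.8% in these data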;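 note: cells exposed to compound for 20 h before luminescence read; 0% = DMSO alone and 100% = MG132 at 30 µM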
NPY Y2 blocker: antagonists of human neuropeptide Y receptor Y2 | P49146 | NPY-Y2 expressing cells, antagonist mode | inhibition, % at 2.7 µM | 0.99% of 140,000 active | AID 793; in the data active = inhibition above about 17%;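 note: 0% = vehicle with agonist challenge and 100% = reference antagonist with challenge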
Hsp70 activator: switches on Hsp70 transcription. 0.04% of 200,000 active. activation, % at 10 µM. AID 1203. HeLa Hsp70 promoter luciferase reporter, luminescence; scaled: vehicle 0, proteasome-inhibitor control 100%;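 active = activation above the mean across all tested compounds plus 3 SD, cutoff set per campaign, cut at about 5.5% in these data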;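 note: 100% = MG132 at 30 µM as the positive control and 0% = DMSO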
NPY1 antag ctr: human NPY-Y1 antagonism in NPY-Y2 counter-screen; 19% of 710 active; shares compounds with NPY Y2 blocker; cell-based NPY-Y1 antagonism counterscreen; inhibition, % at 3.6 µM;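 note: cells challenged with NPY then isoproterenol with cAMP sensed through a CNG channel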
NPY-Y2 ant conf: confirmation of human neuropeptide Y receptor Y2 antagonists | HEK293 NPY-Y2 CNG channel, membrane potential fluorescence | 32% of 710 active | inhibition, % at 2.8 µM | AID 1257 | shares compounds with NPY Y2 blocker;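 active = mean inhibition of triplicate wells above the hit cutoff set in the primary screen, cut at about 17% in these data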;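 note: 0% = DMSO with NPY challenge and 100% = BIIE0246 high control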
NPY1 antag conf: human NPY-Y1 antagonism, confirmation; shares compounds with NPY-Y1 antag; HEK293-CNG NPY-Y1, membrane potential fluorescence, cAMP; NPY challenge against isoproterenol-raised cAMP; inhibition, % at 3.6 µM; 21% of 1,200 active; AID 1254;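 note: 0% = vehicle with agonist plus stimulus and 100% = stimulus alone without agonist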
NPY-Y2 antag ct: counter-screen for NPY-Y1 antagonists: human NPY-Y2 antagonism. shares compounds with NPY-Y1 antag. HEK293 NPY-Y2 CNG membrane potential fluorescence; cells given NPY, then isoproterenol. 28% of 1,200 active. inhibition, % at 3.6 µM; in the data active = inhibition above about 17%;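 note: 0% = DMSO with agonist challenge and 100% = reference antagonist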
NPY-Y1 confirm: human NPY-Y1 potentiation or agonism, confirmation; shares compounds with NPY1 pot ag; cell-based NPY-Y1 potentiator/agonist assay; activation, % at 3.6 µM; 20% of 280 active; AID 1546; in the data active = activation above about 45%;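 note: cells challenged with NPY at its EC10 plus isoproterenol stimulus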
NPY-Y2 counter: NPY-Y2 potentiation or agonism as NPY-Y1 counter-screen; shares compounds with NPY1 pot ag; HEK293-CNG cells, membrane-potential fluorescence (FLIPR), 1536-well; activation, % at 3.6 µM; 20% of 280 active; AID 1649; in the data active = activation above about 33%
NPY-Y1 ag: human NPY-Y1 agonism as potentiator counter-screen | shares compounds with NPY1 pot ag | activation, % at 3.6 µM | HEK293 Y1-CNGC, membrane potential fluorescence, agonist mode | 50% of 280 active | AID 1697;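 active = percent activation above the mean of DMSO-only control wells plus 3 SD of those wells, cut at about 18% in these data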;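 note: cells challenged with isoproterenol plus Ro 20-1724 with no NPY in test wells; Y1 agonism lowers isoproterenol-driven cAMP and reduces probe fluorescence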
NPY-Y2 ag: human NPY-Y2 agonism as NPY-Y1 counter-screen; HEK293 Y2-CNGC, membrane potential fluorescence, agonist mode; AID 1698; shares compounds with NPY1 pot ag; activation, % at 3.6 µM; 67% of 280 active;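 active = activation above the solvent-only control wells' mean plus 3 SD, cut at about 11% in these data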;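 note: 0% = DMSO with isoproterenol and 100% = 40 nM NPY maximal response; agonism lowers cAMP so well fluorescence drops in active wells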
CNGC counter: CNG channel inhibition, counter-screen for NPY-Y1 potentiators; AID 1704; HEK293-CNG parental, isoproterenol cAMP, membrane potential fluorescence; shares compounds with NPY1 pot ag; 42% of 280 active; inhibition, % at 3.6 µM;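 active = inhibition above the mean of stimulated solvent-only control wells plus 3 SD, cut at about 22% in these data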;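 note: 0% = isoproterenol-stimulated DMSO wells and 100% = unstimulated DMSO wells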
NPY-Y2 pot conf: confirmation of human NPY-Y2 receptor potentiators or agonists. 20% of 450 active. cell-based NPY-Y2 potentiator/agonist assay. shares compounds with NPY2 pot ag. activation, % at 3.6 µM; in the data active = activation above about 33%
NPY-Y1 counter: counter-screen for NPY-Y2 potentiators or agonists: NPY-Y1 potentiators or agonists. shares compounds with NPY2 pot ag. Y1 HEK293-CNG cells, membrane potential fluorescence. activation, % at 3.6 µM. 20% of 450 active; in the data active = activation above about 45%;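 note: cells stimulated with submaximal NPY then isoproterenol with phosphodiesterase inhibitor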
NPY-Y1 agonist 2: counter-screen for NPY-Y2 potentiators: agonists of human NPY-Y1. 37% of 450 active. shares compounds with NPY2 pot ag. AID 1702. HEK293 Y1-CNGC, membrane potential fluorescence, agonism. activation, % at 3.6 µM;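 active = activation above the mean of DMSO-only control wells plus 3 SD, cut at about 18% in these data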;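 note: cells stimulated with 1 µM isoproterenol plus the PDE inhibitor Ro 20-1724; 0% = isoproterenol with DMSO and no NPY and 100% = 40 nM NPY; Y1 agonists lower the membrane potential dye signal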
CNGC inhibitor: counter-screen for NPY-Y2 potentiators: inhibitors of CNG channel activity; shares compounds with NPY2 pot ag; HEK293-CNG parental, isoproterenol cAMP, membrane potential fluorescence; inhibition, % at 3.6 µM; 32% of 450 active; AID 1703;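 active = inhibition above the control-well mean plus 3 SD of those wells, cut at about 22% in these data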;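 note: 0% = DMSO with isoproterenol and 100% = DMSO without isoproterenol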
NPY-Y2 ag 2: activates human NPY-Y2 receptor in potentiator counter-screen. shares compounds with NPY2 pot ag. HEK293 Y2/CNGC cells, membrane potential fluorescence, agonist mode. activation, % at 3.6 µM. 56% of 450 active;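 active = activation above the mean of solvent-only control wells plus 3 SD, cut at about 10% in these data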;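 note: cells stimulated by isoproterenol with no NPY added so direct agonism is tested; 0% = DMSO with isoproterenol alone and 100% = NPY at EC100 plus isoproterenol; agonism lowers probe fluorescence through less cAMP and CNG channel opening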
Numbers without * were called inactive; . = no result given. Sampled rows, rich in hits. Any-hit rate of the full collection: about 3%. Cut-off read from the data, not from the text of the source, unless noted: active = inhibition above about 20%; inactive = the rest.

SMILES	NPY2 pot ag	NPY1 pot ag	NPY-Y1 antag	Wee1 stabilizer	NPY Y2 blocker	Hsp70 activator	NPY1 antag conf	NPY-Y2 antag ct	others
COc1ccc2c(c1)c(C(=O)CN1CCN(C)CC1)c(C)n2Cc1ccccc1	-20	-111	25*	-1	16	0	8	15
O=c1[nH]c(=S)[nH]c(O)c1/C=N/N1CCOCC1	3	6	.	-1	.	.	.	.
CCCCCCN1CCN(c2ccccc2Cl)CC1	-14	-13	-3	-3	.	-1	.	.
Cc1cccc(N2CCN(CCc3ccccc3)CC2)c1C	-22	-14	23*	-1	8	0	5	8
CCCC[N+]12CCC(CC1)C(=C(c1ccccc1)c1ccccc1)C2	-9	-8	18	1	23*	0	.	.	NPY1 antag ctr=12;NPY-Y2 ant conf=11
CN(C(=O)c1ccco1)C1(c2ccccc2Cl)CCCCC1=O (stereo unspecified)	-6	0	-1	-2	6	0	.	.
Nc1nonc1C(=O)N/N=C/c1ccc([N+](=O)[O-])o1	2	19	-3	-1	.	0	.	.
Cc1ccc(N2CCN(CCc3ccccc3)CC2)cc1	-1	-14	-1	1	0	0	.	.
C[C@H]1OC[C@@H](C[N+](C)(C)C)O1	-15	-70	44*	-3	6	0	36*	22*
c1ccc(CCNCc2ccccc2)cc1	-1	-1	5	3	0	0	.	.
CCOC(=O)N(C)c1ccc(C(O)(C(=O)OCC)C(F)(F)F)cc1 (stereo unspecified)	-13	9	-13	1	1	0	.	.
C/C1=C\[C@@H](C)C/C=C/[C@H]2[C@@H]3O[C@]3(C)[C@@H](C)[C@H]3[C@H](Cc4c[nH]c5ccccc45)NC(=O)[C@]32C(=O)/C=C/C(=O)[C@@H]1O	39*	11	40*	-1	.	0	35*	7	NPY-Y2 pot conf=5;NPY-Y1 counter=5;NPY-Y1 agonist 2=-1;CNGC inhibitor=5;NPY-Y2 ag 2=17*
CCN(C(C)=O)c1cccc(-c2ccnc3c(C#N)cnn23)c1	-7	3	2	1	.	0	.	.
CN1CC=C(c2c[nH]c3ccccc23)CC1	0	-2	36*	-1	2	0	6	3
COc1nc2ccccc2c(=O)n1-c1ccc(C)cc1	1	-15	0	-1	2	0	.	.
O=C(C(=O)N1CCOCC1)c1cn(Cc2ccccc2Cl)c2ccccc12	4	2	0	1	.	0	.	.
OC(COCc1ccc(Cl)cc1)CN1CC=C(c2ccccc2)CC1 (stereo unspecified)	-9	-19	9	3	19*	0	.	.	NPY1 antag ctr=8;NPY-Y2 ant conf=11
CCN(CC)CCCNC(=O)c1c(O)c2ccccc2n(Cc2ccccc2)c1=O	-41	-49	20*	0	15	0	16	26*
C1=C(c2c[nH]c3ccccc23)CCN(Cc2ccccc2)C1	-6	6	-4	-1	.	0	.	.
c1ccc2c(N3CCNCC3)nsc2c1	8	23	0	-4	.	0	.	.
O=C(COC(=O)c1ccc(O)cc1)Nc1ccc(Cl)cc1C(=O)c1ccccc1	-7	-44	17	-2	19*	0	.	.	NPY1 antag ctr=12;NPY-Y2 ant conf=9
O=C(c1csc2c1CCCCC2)N1CCC2(CC1)OCCO2	2	7	-3	2	-1	0	.	.
Clc1ccc(COC(Cn2ccnc2)c2ccc(Cl)cc2Cl)c(Cl)c1 (stereo unspecified)	-12	-63	23*	1	16	0	30*	25*
CC(CCc1ccccc1)NCCC#N (stereo unspecified)	27	56*	.	1	.	.	.	.	NPY-Y1 confirm=9;NPY-Y2 counter=9;NPY-Y1 ag=8;NPY-Y2 ag=2;CNGC counter=-4
O=P(Nc1ccccc1)(Nc1ccccc1)Oc1ccc(Cl)cc1	14	41*	-2	1	1	0	.	.	NPY-Y1 confirm=33;NPY-Y2 counter=20;NPY-Y1 ag=23*;NPY-Y2 ag=22*;CNGC counter=44*
CCCCOc1nc2ccccc2c(=O)n1-c1ccccc1	-2	-14	6	0	17*	0	.	.	NPY1 antag ctr=5;NPY-Y2 ant conf=18*

Compound activity as filed in PubChem.
